Assay results reported in PMC7901021 (ACS chemical biology, 2021).

Columns and labels:
ALKBH5 [1] = molecular target: T1, ALKBH5 (Homo sapiens, UniProt Q6P6C2); test: m6A7-Broccoli fluorescence enzymatic inhibition assay; type: biochemical; conditions: for selectivity between FTO and ALKBH5 (in words): comparison of IC50 toward both demethylases
FTO [2] = molecular target: T2, FTO (Homo sapiens, UniProt Q9C0B1); test: as above; type: biochemical; conditions: for preference for FTO over ALKBH5: FTO vs ALKBH5 IC50
[3] = precipitation in assay buffer; type: physicochemical; conditions: dose response could not be determined
[4] = test system: orthotopically transplanted GSC tumors; conditions: cited from earlier work
ALKBH5 [5] = molecular target: T1, ALKBH5; conditions: cited from earlier work
[6] = test system: m6A and m6Am levels in GSCs; test: quantification of m6A and m6Am by HPLC-MS/MS/MS; type: cell-based, human
[7] = test system: TS576 patient-derived GSC neurospheres; test: neurosphere formation assay; type: cell-based, human; conditions: 2 days
[8] = test system: GSC-23 patient-derived GSC neurospheres; test: neurosphere formation assay; type: cell-based, human; conditions: GSC-23, 20 μM, 2 days
Method in brief: (§1)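 Neurospheres of patient-derived glioblastoma stem cell lines, with normal human neural stem cells run alongside, were exposed to 20 μM test compound for 2 days. Wells were imaged by bright field, and neurosphere size was quantified by image analysis from more than 50 neurospheres per group. Groups were compared by Student's t test.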

[9] = test system: healthy human neural stem cells (hNSCs) neurospheres; test: neurosphere formation assay; type: cell-based; conditions: 20 μM
Method in brief: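 Normal human neural stem cells were grown as neurospheres and treated with the test compound at 20 μM for 2 days. Neurospheres were imaged by bright field and sized by ImageJ, with more than 50 neurospheres per group. Comparisons by Student's t test.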

FTO [10] = molecular target: T2, FTO; test: steady-state inhibition kinetics; type: biochemical; conditions: vmax independent of inhibitor concentration; substrate 0-10 μM
[11] = test system: GBM-6 patient-derived GSC neurospheres; test: neurosphere formation assay; type: cell-based, human; conditions: GBM-6, 20 μM, 2 days
Method in brief: as §1

[12] = test system: m6A mRNA levels in TS576 cells; test: m6A dot blot assay of purified mRNA; type: cell-based, human; conditions: 30 μM, does not distinguish m6A and m6Am
Method in brief: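 TS576 patient-derived GSCs were treated with the test compound or DMSO, and mRNA was purified from them. m6A in the mRNA was assessed by dot blot. shControl versus shFTO knockdown in TS576 served as the reference for m6A change.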

MONOMAC6 and NB4 cells = conditions: cited from earlier work
FTO [13] = molecular target: T2, FTO; conditions: read-out: reported IC50 against FTO; cited from earlier work

T1 sequence (Q6P6C2 whole entry): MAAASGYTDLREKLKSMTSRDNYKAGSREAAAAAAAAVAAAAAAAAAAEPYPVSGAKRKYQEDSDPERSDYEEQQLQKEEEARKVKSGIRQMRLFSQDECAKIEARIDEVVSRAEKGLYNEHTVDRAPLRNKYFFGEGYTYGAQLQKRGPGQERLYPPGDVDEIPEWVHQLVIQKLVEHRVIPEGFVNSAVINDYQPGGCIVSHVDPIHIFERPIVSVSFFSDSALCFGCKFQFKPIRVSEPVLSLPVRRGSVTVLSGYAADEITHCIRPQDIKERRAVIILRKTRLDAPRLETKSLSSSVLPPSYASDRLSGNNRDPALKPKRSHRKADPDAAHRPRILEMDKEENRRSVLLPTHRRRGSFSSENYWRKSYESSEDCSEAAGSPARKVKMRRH
T2 sequence (Q9C0B1 whole entry): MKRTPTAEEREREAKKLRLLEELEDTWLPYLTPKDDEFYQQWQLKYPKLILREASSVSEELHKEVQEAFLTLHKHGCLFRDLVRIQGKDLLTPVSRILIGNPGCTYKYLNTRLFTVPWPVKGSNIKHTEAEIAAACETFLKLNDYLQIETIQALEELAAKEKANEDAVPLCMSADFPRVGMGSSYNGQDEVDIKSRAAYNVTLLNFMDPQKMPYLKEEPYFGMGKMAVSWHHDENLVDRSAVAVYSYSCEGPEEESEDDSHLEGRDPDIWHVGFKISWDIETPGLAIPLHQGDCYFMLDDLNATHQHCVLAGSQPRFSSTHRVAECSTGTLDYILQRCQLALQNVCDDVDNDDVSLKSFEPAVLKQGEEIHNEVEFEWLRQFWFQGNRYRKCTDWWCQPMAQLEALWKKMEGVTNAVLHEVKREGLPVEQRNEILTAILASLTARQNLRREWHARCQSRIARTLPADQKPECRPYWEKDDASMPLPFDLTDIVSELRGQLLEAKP

For `COc1ncc(-c2ccc3nc(C)ccc3c2)cn1` [FTO-11], the “selectivity between FTO and ALKBH5 (in words)” value (ALKBH5 [1]) was “equivalent inhibitors toward both demethylases”.

For `COc1ccc2cc(-c3cnc(N)nc3)ccc2c1` [FTO-12], the “preference for FTO over ALKBH5” value (FTO [2]) was at least 5 fold, the IC50 (ALKBH5 [1]) was over 40 µM and the “inhibition of ALKBH5 at the highest concentration measured” value (from here on “inhibition of ALKBH5”) (ALKBH5 [1]) was “no measurable inhibition”.

For `COCCNc1ncc(-c2ccc3cc(OC)ccc3c2)cn1` [FTO-15], the “precipitation in assay buffer” value [3] was “significant precipitation”.

In the case of `Cc1ccc(Cl)c(Nc2ccccc2C(=O)O)c1Cl` [MA, meclofenamic acid], the lifespan ([4]; intracranial GSC xenograft mice) is listed as “prolong lifespan”, the “tumor progression in vivo” value ([4]; orthotopically transplanted GSC tumors) is listed as “prevented tumor progression in vivo” and the “inhibition of FTO at 50 μM (stated as selectivity against ALKBH5)” value (ALKBH5 [5]) is listed as “little to no inhibition”.

In the case of `COc1ncc(-c2ccc3nc(N)sc3c2)cn1` [FTO-04], the “increase in m6A levels relative to DMSO control” value [6] is reported as ~ 1.4 ×, the “increase in m6Am levels relative to DMSO control” value [6] is reported as ~ 3.2 × and the “potency toward FTO relative to MA” value (FTO [2]; ratio of IC50 to MA (12.5 μM)) is reported as “approximately 4 ×”. For the same compound, the size of neurospheres ([7]; TS576, 20 μM) was “significantly decrease the size of neurospheres”, the “size of neurospheres vs vehicle control” value ([7]; TS576, 30 μM) was “significant reduction in size of the neurospheres” and the size of neurospheres [8] was “significantly decrease the size of neurospheres”. The size of neurospheres [9] was “no alteration in neurosphere size”, the mechanism of inhibition (FTO [10]) was “competitive mechanism of inhibition” and the size of neurospheres [11] was “significantly decrease the size of neurospheres”. The “m6A mRNA levels relative to DMSO control (dot blot)” value [12] was “increased”.

In the case of `COc1ncc(-c2ccc(CO)c(OC)c2)cn1` [FTO-06], the “preference for FTO over ALKBH5” value (FTO [2]) is reported as at least 5 fold.

For `Cc1noc(C)c1-c1cc(Cl)c(Nc2ccccc2C(=O)NO)c(Cl)c1` [FB23–2], the “cellular concentration relative to FB23” value (MONOMAC6 and NB4 cells; MONOMAC6 and NB4 cells) is given as 3−10 ×, the IC50 (FTO [13]) is given as 2.6 µM and the “inhibition of FTO at 50 μM (stated as selectivity against ALKBH5)” value (ALKBH5 [5]) is given as “little to no inhibition”.

With `COc1ccc2cc(-c3cnc(OC)nc3)ccc2c1` [FTO-08] the “selectivity between FTO and ALKBH5 (in words)” value (ALKBH5 [1]) was “equivalent inhibitors toward both demethylases”.

In the case of `COCCNc1ncc(-c2ccc(CO)c(OC)c2)cn1` [FTO-20], the “preference for FTO over ALKBH5” value (FTO [2]) is reported as at least 5 fold.

In the case of `COc1ncc(-c2cccc(OCc3ccccc3)c2)cn1` [FTO-03], the “precipitation in assay buffer” value [3] is reported as “significant precipitation”.

In the case of `COCCNc1ncc(-c2ccc3nc(C)ccc3c2)cn1` [FTO-19], the “selectivity between FTO and ALKBH5 (in words)” value (ALKBH5 [1]) is reported as “equivalent inhibitors toward both demethylases”.

With `Nc1ncc(-c2ccc3cc(O)ccc3c2)cn1` [FTO-10] the “selectivity between FTO and ALKBH5 (in words)” value (ALKBH5 [1]) was “equivalent inhibitors toward both demethylases”.

With `Nc1ncc(-c2cccc(Nc3ccccc3)c2)cn1` [FTO-09] the “potency toward ALKBH5 over FTO” value (ALKBH5 [1]; ALKBH5 vs FTO IC50) was about 10 times and the “selectivity between FTO and ALKBH5 (in words)” value (ALKBH5 [1]) was “distinct preference toward ALKBH5 over FTO”.

For `Cc1noc(C)c1-c1cc(Cl)c(Nc2ccccc2C(=O)O)c(Cl)c1` [FB23], the cellular uptake (MONOMAC6 and NB4 cells) is given as “poor cellular uptake”.

With `COCCNc1ncc(-c2ccc(OCc3ccccc3)cc2)cn1` [FTO-18] the “inhibition of ALKBH5” value (ALKBH5 [1]) was “no measurable inhibition”.

In the case of `Nc1ncc(-c2cccc(OCc3ccccc3)c2)cn1` [FTO-13], the “selectivity between FTO and ALKBH5 (in words)” value (ALKBH5 [1]) is reported as “distinct preference toward ALKBH5 over FTO”.

For `COc1ccc2cc(-c3cncnc3)ccc2c1` [FTO-05], the “preference for FTO over ALKBH5” value (FTO [2]) was at least 5 fold, the IC50 (ALKBH5 [1]) was over 40 µM and the “inhibition of ALKBH5” value (ALKBH5 [1]) was “no measurable inhibition”.

With `Cc1ccc2cc(-c3cncnc3)ccc2n1` [FTO-07] the “inhibition of ALKBH5” value (ALKBH5 [1]) was “no measurable inhibition”.
